The assay has as its target Histamine H3 receptor (Rattus norvegicus, UniProt Q9QYN8). In words: In vitro antagonistic activity tested against Histamine H3 receptor on synaptosomes from rat cerebral cortex. The procedure, abridged: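 Preloaded 30 min with L-[3H]histidine (0.4 µM) at 37 °C in modified Krebs-Ringer. Washed, resuspended in 2 mM K+ medium, then depolarized 2 min with 2 or 30 mM K+ (final). […] Stopped by rapid centrifugation; liquid scintillation. Ki by Cheng-Prusoff; mean ± SEM, ≥3 determinations.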

From BindingDB's records for doi:10.1021/jm9504767 (Freie Universität Berlin, 1996) come the findings set out here.

Each structure is given as a SMILES string.

Sequence of Histamine H3 receptor (Q9QYN8 whole entry): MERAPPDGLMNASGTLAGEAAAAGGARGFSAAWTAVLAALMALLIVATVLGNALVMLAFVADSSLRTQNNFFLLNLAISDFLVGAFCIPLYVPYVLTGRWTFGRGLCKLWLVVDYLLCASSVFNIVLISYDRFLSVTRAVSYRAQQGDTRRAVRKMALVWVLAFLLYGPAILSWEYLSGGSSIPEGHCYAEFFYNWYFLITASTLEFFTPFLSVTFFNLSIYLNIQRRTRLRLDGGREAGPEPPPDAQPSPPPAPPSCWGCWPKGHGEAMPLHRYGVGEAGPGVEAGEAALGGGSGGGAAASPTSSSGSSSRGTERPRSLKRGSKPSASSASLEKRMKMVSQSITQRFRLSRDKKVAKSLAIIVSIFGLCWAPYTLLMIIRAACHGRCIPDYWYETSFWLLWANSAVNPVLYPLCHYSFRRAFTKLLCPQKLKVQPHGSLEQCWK

Turning to `Ic1ccc(OCCCc2cnc[nH]2)cc1` [4-[3-(4-Iodo-phenoxy)-propyl]-1H-imidazole], the Ki – broadly, the equilibrium dissociation constant of an inhibitor or competing ligand from its target – amounted to 19.9 nM.

Regarding `Cc1ccc(C(=O)OCCCc2cnc[nH]2)cc1I` [3-Iodo-4-methyl-benzoic acid 3-(1H-imidazol-4-yl)-propyl ester], the Ki came out at 31.6 nM.

For the molecule `Ic1ccc(CCCOCCCc2cnc[nH]2)cc1` [4-{3-[3-(4-Iodo-phenyl)-propoxy]-propyl}-1H-imidazole], the inhibitory constant (Ki) is 31.6 nM.

In turn, `Ic1cccc(OCCCc2cnc[nH]2)c1` [4-[3-(3-Iodo-phenoxy)-propyl]-1H-imidazole] came in with a Ki of 16 nM. This Ki lies about 2-fold lower than the previous one.

Consider `O=C(CCc1ccc(I)cc1)OCCCc1cnc[nH]1` [3-(4-Iodo-phenyl)-propionic acid 3-(1H-imidazol-4-yl)-propyl ester], for which affinity was put at a Ki of 50 nM.

In the case of `COc1ccc(CCC(=O)OCCCc2cnc[nH]2)cc1I` [3-(3-Iodo-4-methoxy-phenyl)-propionic acid 3-(1H-imidazol-4-yl)-propyl ester], the affinity corresponds to a Ki of 251 nM.

Consider `Ic1cccc(COCCCc2cnc[nH]2)c1` [4-[3-(3-Iodo-benzyloxy)-propyl]-1H-imidazole], for which the affinity corresponds to a Ki of 6.31 nM. This Ki lies about 40-fold lower than the previous one.

The molecule `Nc1c(I)cc(C(=O)OCCCc2cnc[nH]2)cc1I` [4-Amino-3,5-diiodo-benzoic acid 3-(1H-imidazol-4-yl)-propyl ester] registered a Ki of 158 nM.

On to `Brc1ccc(COCCCc2cnc[nH]2)cc1` [4-[3-(4-Bromo-benzyloxy)-propyl]-1H-imidazole], for which the inhibition constant Ki worked out at 12.6 nM.
